≈ marks a conversion by molar mass, not a printed value. Calls of active or inactive are those of the source. The calls are words filed in the database; no cut-off is given here.
Experiments:
Pseudomonas aeruginosa [1] = assay: Antimicrobial activity against Pseudomonas aeruginosa at 15 ug after 24 hrs by disk diffusion method; type: functional; conditions: read-out: IZ
Procedure, shortened: (§1)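 Inoculum made in 0.85% saline against McFarland standard, swabbed evenly onto nutrient agar; sterile filter-paper discs set equidistant and loaded with equal volumes of drug at varying amounts; zone of inhibition measured after 24 h at 37 °C; ciprofloxacin reference.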

Bacillus subtilis [2] = assay: Antimicrobial activity against Bacillus subtilis at 25 ug after 24 hrs by disk diffusion method; type: functional; conditions: read-out: IZ; procedure, shortened: as §1
Klebsiella pneumoniae [3] = assay: Antimicrobial activity against Klebsiella pneumoniae at 10 ug after 24 hrs by disk diffusion method; type: functional; conditions: read-out: IZ; procedure, shortened: as §1
Salmonella typhimurium [4] = assay: Antimicrobial activity against Salmonella Typhimurium at 20 ug after 24 hrs by disk diffusion method; type: functional, Salmonella enterica subsp. enterica serovar Typhimurium; conditions: Salmonella enterica, read-out: IZ; procedure, shortened: as §1
Klebsiella pneumoniae [5] = assay: Antimicrobial activity against Klebsiella pneumoniae by broth microdilution assay; type: functional
Procedure, shortened: (§2)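 Broth microdilution per NCCLS 1997 in 96-well plate; final inoculum 10^5 cfu/mL; incubated 35.7 °C in air 18–20 h; MIC read as lowest concentration with no visible growth.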

Pseudomonas aeruginosa [6] = assay: Antimicrobial activity against Pseudomonas aeruginosa at 10 ug after 24 hrs by disk diffusion method; type: functional; conditions: read-out: IZ; procedure, shortened: as §1
Salmonella typhimurium [7] = assay: Antimicrobial activity against Salmonella Typhimurium at 25 ug after 24 hrs by disk diffusion method; type: functional, Salmonella enterica subsp. enterica serovar Typhimurium; conditions: Salmonella enterica, read-out: IZ; procedure, shortened: as §1
Staphylococcus aureus [8] = assay: Antimicrobial activity against Staphylococcus aureus at 25 ug after 24 hrs by disk diffusion method; type: functional; conditions: read-out: IZ; procedure, shortened: as §1
Staphylococcus aureus [9] = assay: Antimicrobial activity against Staphylococcus aureus at 20 ug after 24 hrs by disk diffusion method; type: functional; conditions: read-out: IZ; procedure, shortened: as §1
Klebsiella pneumoniae [10] = assay: Antimicrobial activity against Klebsiella pneumoniae at 20 ug after 24 hrs by disk diffusion method; type: functional; conditions: read-out: IZ; procedure, shortened: as §1
Escherichia coli [11] = assay: Antimicrobial activity against Escherichia coli by broth microdilution assay; type: functional; procedure, shortened: as §2
Salmonella typhi = assay: Antimicrobial activity against Salmonella typhi by broth microdilution assay; type: functional, Salmonella enterica subsp. enterica serovar Typhi; conditions: Salmonella enterica
Procedure, shortened: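 Broth microdilution in 96-well plates following the NCCLS 1997 protocol. Final inoculum was 10^5 cfu/mL, with a control organism run alongside. Plates were incubated at 35.7 °C in air for 18–20 h. MIC is the lowest concentration with no visible growth.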

Salmonella typhimurium [12] = assay: Antimicrobial activity against Salmonella Typhimurium at 15 ug after 24 hrs by disk diffusion method; type: functional, Salmonella enterica subsp. enterica serovar Typhimurium; conditions: Salmonella enterica, read-out: IZ; procedure, shortened: as §1
Escherichia coli [13] = assay: Antimicrobial activity against Escherichia coli at 15 ug after 24 hrs by disk diffusion method; type: functional; conditions: read-out: IZ; procedure, shortened: as §1
Staphylococcus aureus [14] = assay: Antimicrobial activity against Staphylococcus aureus at 10 ug after 24 hrs by disk diffusion method; type: functional; conditions: read-out: IZ; procedure, shortened: as §1
Pseudomonas aeruginosa [15] = assay: Antimicrobial activity against Pseudomonas aeruginosa by broth microdilution assay; type: functional; procedure, shortened: as §2
Escherichia coli [16] = assay: Antimicrobial activity against Escherichia coli at 25 ug after 24 hrs by disk diffusion method; type: functional; conditions: read-out: IZ; procedure, shortened: as §1
Klebsiella pneumoniae [17] = assay: Antimicrobial activity against Klebsiella pneumoniae at 25 ug after 24 hrs by disk diffusion method; type: functional; conditions: read-out: IZ; procedure, shortened: as §1
Staphylococcus aureus [18] = assay: Antimicrobial activity against Staphylococcus aureus at 15 ug after 24 hrs by disk diffusion method; type: functional; conditions: read-out: IZ; procedure, shortened: as §1
Bacillus subtilis [19] = assay: Antimicrobial activity against Bacillus subtilis at 15 ug after 24 hrs by disk diffusion method; type: functional; conditions: read-out: IZ; procedure, shortened: as §1
Staphylococcus aureus [20] = assay: Antimicrobial activity against Staphylococcus aureus by broth microdilution assay; type: functional; procedure, shortened: as §2
[21] = Inhibition of DNA gyrase assessed as conversion of relaxed pBR322 to supercoiled form
Procedure, shortened: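 Supercoiling in 15 µL reactions: gyrase assay buffer, 150 ng relaxed pBR322, 2–3 µL purified DNA gyrase, 3 h at 37 °C (E. coli); stopped with 50% glycerol/0.25% bromophenol blue; 1% agarose in 1× TBE pH 8.3, 90 V 3 h; ethidium bromide stain; supercoiled band brightness by densitometry. Ciprofloxacin comparator.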

Escherichia coli [22] = assay: Antimicrobial activity against Escherichia coli at 5 ug after 24 hrs by disk diffusion method; type: functional; conditions: read-out: IZ; procedure, shortened: as §1
Bacillus subtilis [23] = assay: Antimicrobial activity against Bacillus subtilis at 10 ug after 24 hrs by disk diffusion method; type: functional; conditions: read-out: IZ; procedure, shortened: as §1
Staphylococcus aureus [24] = assay: Antimicrobial activity against Staphylococcus aureus at 5 ug after 24 hrs by disk diffusion method; type: functional; conditions: read-out: IZ; procedure, shortened: as §1
[25] = Inhibition of DNA gyrase assessed as pBR322 DNA relaxation at 5 uM
Procedure, shortened: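 Relaxation without ATP: gyrase (60 nM) with supercoiled pBR322 DNA (6 nM) and drug at […] for 1 h at 37 °C; relaxation judged by gel. Ciprofloxacin, novobiocin and nalidixic acid comparators.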

Pseudomonas aeruginosa [26] = assay: Antimicrobial activity against Pseudomonas aeruginosa at 5 ug after 24 hrs by disk diffusion method; type: functional; conditions: read-out: IZ; procedure, shortened: as §1
Salmonella typhimurium [27] = assay: Antimicrobial activity against Salmonella Typhimurium at 5 ug after 24 hrs by disk diffusion method; type: functional, Salmonella enterica subsp. enterica serovar Typhimurium; conditions: Salmonella enterica, read-out: IZ; procedure, shortened: as §1
Pseudomonas aeruginosa [28] = assay: Antimicrobial activity against Pseudomonas aeruginosa at 25 ug after 24 hrs by disk diffusion method; type: functional; conditions: read-out: IZ; procedure, shortened: as §1
Escherichia coli [29] = assay: Inhibition of DNA gyrase gene expression in Escherichia coli assessed as decrease in band intensity by RT-PCR amplification
Procedure, shortened: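 E. coli treated with drug; total RNA from cells sampled up to 24 h; 2 µg RNA to cDNA with MMLV reverse transcriptase; gyrase gene PCR (94 °C 4 min initial denaturation, 72 °C 7 min final extension); products on agarose gel, band intensity normalized to GAPDH; untreated cells as negative control.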

Escherichia coli [30] = assay: Antimicrobial activity against Escherichia coli at 20 ug after 24 hrs by disk diffusion method; type: functional; conditions: read-out: IZ; procedure, shortened: as §1
Bacillus subtilis [31] = assay: Antimicrobial activity against Bacillus subtilis at 20 ug after 24 hrs by disk diffusion method; type: functional; conditions: read-out: IZ; procedure, shortened: as §1
Bacillus subtilis [32] = assay: Antimicrobial activity against Bacillus subtilis by broth microdilution assay; type: functional; procedure, shortened: as §2
Escherichia coli [33] = assay: Antimicrobial activity against Escherichia coli at 10 ug after 24 hrs by disk diffusion method; type: functional; conditions: read-out: IZ; procedure, shortened: as §1
Klebsiella pneumoniae [34] = assay: Antimicrobial activity against Klebsiella pneumoniae at 15 ug after 24 hrs by disk diffusion method; type: functional; conditions: read-out: IZ; procedure, shortened: as §1
Klebsiella pneumoniae [35] = assay: Antimicrobial activity against Klebsiella pneumoniae at 5 ug after 24 hrs by disk diffusion method; type: functional; conditions: read-out: IZ; procedure, shortened: as §1
Salmonella typhimurium [36] = assay: Antimicrobial activity against Salmonella Typhimurium at 10 ug after 24 hrs by disk diffusion method; type: functional, Salmonella enterica subsp. enterica serovar Typhimurium; conditions: Salmonella enterica, read-out: IZ; procedure, shortened: as §1
Pseudomonas aeruginosa [37] = assay: Antimicrobial activity against Pseudomonas aeruginosa at 20 ug after 24 hrs by disk diffusion method; type: functional; conditions: read-out: IZ; procedure, shortened: as §1

**Q.** What does the source list for `COc1ccc2c(c1)C(c1ccccc1)[C@@H]1Cn3cccc3[C@@H]1N2` (some centres undefined)?
**A.** zone of inhibition at 15 µg/disc (Pseudomonas aeruginosa [1]): 28 mm; zone of inhibition at 25 µg/disc (Bacillus subtilis [2]): 11 mm; zone of inhibition at 10 µg/disc (Klebsiella pneumoniae [3]): 14 mm; zone of inhibition at 20 µg/disc (Salmonella typhimurium [4]): 22 mm; MIC50 (Klebsiella pneumoniae [5]): 0.25 µg/mL (≈ 0.79 µM); MIC90 (Klebsiella pneumoniae [5]): 2 µg/mL (≈ 6.32 µM); zone of inhibition at 10 µg/disc (Pseudomonas aeruginosa [6]): 26 mm; zone of inhibition at 25 µg/disc (Salmonella typhimurium [7]): 24 mm; zone of inhibition at 25 µg/disc (Staphylococcus aureus [8]): 36 mm; zone of inhibition at 20 µg/disc (Staphylococcus aureus [9]): 30 mm; zone of inhibition at 20 µg/disc (Klebsiella pneumoniae [10]): 24 mm; MIC50 (Escherichia coli [11]): 0.125 µg/mL (≈ 0.395 µM); MIC90 (Escherichia coli [11]): 0.25 µg/mL (≈ 0.79 µM); MIC50 (Salmonella typhi): 0.06 µg/mL (≈ 0.19 µM); MIC90 (Salmonella typhi): 0.15 µg/mL (≈ 0.474 µM); zone of inhibition at 15 µg/disc (Salmonella typhimurium [12]): 18 mm; zone of inhibition at 15 µg/disc (Escherichia coli [13]): 16 mm; zone of inhibition at 10 µg/disc (Staphylococcus aureus [14]): 24 mm; MIC50 (Pseudomonas aeruginosa [15]): 0.125 µg/mL (≈ 0.395 µM); MIC90 (Pseudomonas aeruginosa [15]): 1 µg/mL (≈ 3.16 µM); zone of inhibition at 25 µg/disc (Escherichia coli [16]): 23 mm; zone of inhibition at 25 µg/disc (Klebsiella pneumoniae [17]): 26 mm; zone of inhibition at 15 µg/disc (Staphylococcus aureus [18]): 26 mm; zone of inhibition at 15 µg/disc (Bacillus subtilis [19]): 9 mm; MIC50 (Staphylococcus aureus [20]): 0.5 µg/mL (≈ 1.58 µM); MIC90 (Staphylococcus aureus [20]): 0.5 µg/mL (≈ 1.58 µM); Activity [21]: Active; zone of inhibition at 5 µg/disc (Escherichia coli [22]): 12 mm; zone of inhibition at 10 µg/disc (Bacillus subtilis [23]): 8 mm; zone of inhibition at 5 µg/disc (Staphylococcus aureus [24]): 20 mm; Activity [25]: inactive; zone of inhibition at 5 µg/disc (Pseudomonas aeruginosa [26]): 24 mm; zone of inhibition at 5 µg/disc (Salmonella typhimurium [27]): 10 mm; zone of inhibition at 25 µg/disc (Pseudomonas aeruginosa [28]): 36 mm; Activity (Escherichia coli [29]): Active; zone of inhibition at 20 µg/disc (Escherichia coli [30]): 22 mm; zone of inhibition at 20 µg/disc (Bacillus subtilis [31]): 10 mm; MIC50 (Bacillus subtilis [32]): 0.3 µg/mL (≈ 0.948 µM); MIC90 (Bacillus subtilis [32]): 2 µg/mL (≈ 6.32 µM); zone of inhibition at 10 µg/disc (Escherichia coli [33]): 14 mm; zone of inhibition at 15 µg/disc (Klebsiella pneumoniae [34]): 16 mm; zone of inhibition at 5 µg/disc (Klebsiella pneumoniae [35]): 10 mm; zone of inhibition at 10 µg/disc (Salmonella typhimurium [36]): 16 mm; zone of inhibition at 20 µg/disc (Pseudomonas aeruginosa [37]): 34 mm

Reference: ChEMBL document CHEMBL1140876, “Synthesis and antibacterial property of quinolines with potent DNA gyrase activity” (2009)
